Experimental data from ChEMBL document CHEMBL4325900, “Antibacterial activity evaluation of synthetic novel pleuromutilin derivatives in vitro and in experimental infection mice” (2019).
Values after ≈ are worked out from the molar mass of the structure shown.

Key:
Enterococcus faecium = experiment: Antibacterial activity against Enterococcus faecium after 24 hrs by NCCLS method; type: functional
Method in brief: (§1)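 Broth microdilution in Mueller-Hinton broth. Stocks at 1280 µg/mL in aqueous 10-20% DMSO were diluted to 128 µg/mL, then serially 2-fold diluted giving final concentrations of 64 down to 0.125 µg/mL. Overnight MHB cultures were diluted to 10^6~10^7 CFU/mL, and 100 µL was added per well. Plates ran 24 h at 37°C. MIC was read from OD against an MHB blank, in triplicate.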

Escherichia coli = experiment: Antibacterial activity against Escherichia coli ATCC 11775 after 24 hrs by NCCLS method; type: functional; conditions: DSM 30083 = JCM 1649 = ATCC 11775, 24 h; method in brief: as §1
[1] = test system: Staphylococcus epidermidis; experiment: Antibacterial activity against methicillin-resistant Staphylococcus epidermidis after 24 hrs by NCCLS method; type: functional
Method in brief: (§2)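 Broth microdilution in Mueller-Hinton broth. Stocks at 1280 µg/mL in aqueous 10-20% DMSO, diluted to 128 µg/mL, then 2-fold serially to final 64 down to 0.125 µg/mL. Overnight MHB cultures diluted to 10^6~10^7 CFU/mL and added 1:1 to compound. Incubated 24 h at 37°C. MIC read from OD against MHB blank. Three parallels per concentration.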

Staphylococcus aureus [2] = experiment: Antibacterial activity against methicillin-sensitive Staphylococcus aureus after 24 hrs by NCCLS method; type: functional; method in brief: as §1
[3] = test system: Staphylococcus epidermidis; experiment: Antibacterial activity against methicillin-sensitive Staphylococcus epidermidis after 24 hrs by NCCLS method; type: functional; method in brief: as §2
Staphylococcus aureus [4] = experiment: Antibacterial activity against methicillin-resistant Staphylococcus aureus after 24 hrs by NCCLS method; type: functional; method in brief: as §2
Pasteurella multocida = experiment: Antibacterial activity against Pasteurella multocida after 24 hrs by NCCLS method; type: functional; method in brief: as §1
Enterococcus faecalis = experiment: Antibacterial activity against Enterococcus faecalis after 24 hrs by NCCLS method; type: functional; method in brief: as §1
Staphylococcus aureus [5] = experiment: Antibacterial activity against methicillin-resistant Staphylococcus aureus infected in Kunming mouse assessed as mouse survival at 20 mg/kg, ig qd treated for 3 consecutive days and measured up to 10 days relative to control; type: functional; conditions: po, 240 h
Method in brief: (§3)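 Female Kunming mice, 22±2 g, made neutropenic with cyclophosphamide i.p., 150 mg/kg 4 days and 100 mg/kg 1 day before infection. Infected i.p. with 0.5 mL suspension of clinical MRSA isolate. Intragastric dosing at 20 or 40 mg/kg/d, starting 1 h post-infection, once daily for 3 consecutive days. Survival monitored.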

Staphylococcus aureus [6] = experiment: Antibacterial activity against methicillin-resistant Staphylococcus aureus clinical isolates infected in ip dosed mouse assessed as reduction in bacterial infection administered 1 hr after infection and measured after 7 days; type: functional
Method in brief: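 Kunming mice, half male and half female, 19-23 g, 10 per group. Infected i.p. with 0.5 mL clinical MRSA isolate suspension (~10^7 CFU/mL). Single i.p. dose 1 h post-infection, five dose levels between 7.0 and 50.0 mg/kg depending on compound. Vehicle was DMSO:Tween-80:water 1:1:8, or water for valnemulin. ED50 by Probit analysis from survival after 7 days; 95% confidence ranges.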

Staphylococcus aureus [7] = experiment: Antibacterial activity against methicillin-resistant Staphylococcus aureus infected in Kunming mouse assessed as mouse survival at 40 mg/kg, ig qd treated for 3 consecutive days and measured at day 6 relative to control; type: functional; conditions: po, 144 h; method in brief: as §3
Staphylococcus aureus [8] = experiment: Antibacterial activity against methicillin-resistant Staphylococcus aureus infected in Kunming mouse assessed as mouse survival at 40 mg/kg, ig qd treated for 3 consecutive days and measured during compound treatment relative to control; type: functional; conditions: po; method in brief: as §3
Staphylococcus aureus [9] = experiment: Bactericidal activity against exponential phase of methicillin-resistant Staphylococcus aureus after 1 to 4 hrs by time kill kinetics assay; type: functional, organism-based
Method in brief: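 Exponential-phase S. aureus (4 h at 37°C, 120 rpm) diluted to ~2×10^7 CFU/mL in MHB and mixed 1:1 with MHB containing twice the desired compound concentration. Shaken at 37°C, 120 rpm. Samples at 1, 2, 3 and 4 h washed with PBS, diluted, spot-plated on MH agar, counted after ~18 h at 37°C as log10 CFU/mL. Triplicate, mean±s.d.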

Staphylococcus aureus [10] = experiment: Antibacterial activity against methicillin-resistant Staphylococcus aureus infected in Kunming mouse assessed as mouse survival at 40 mg/kg, ig qd treated for 3 consecutive days and measured at day 5 relative to control; type: functional; conditions: po, 120 h; method in brief: as §3

SMILES	MIC (Enterococcus faecium)	MIC (Escherichia coli)	MIC [1]	MIC (Staphylococcus aureus [2])	MIC [3]	MIC (Staphylococcus aureus [4])	MIC (Pasteurella multocida)	MIC (Enterococcus faecalis)	survival at 20 mg/kg (Staphylococcus aureus [5])	ED50 (Staphylococcus aureus [6])	survival at 40 mg/kg (Staphylococcus aureus [7])	survival at 40 mg/kg (Staphylococcus aureus [8])	Activity (Staphylococcus aureus [9])	survival at 40 mg/kg (Staphylococcus aureus [10])
C=C[C@]1(C)C[C@@H](OC(=O)CSc2nc(NC(=O)CN3CCN(C)CC3)c3cc[nH]c3n2)[C@]2(C)[C@H](C)CC[C@]3(CCC(=O)[C@H]32)[C@@H](C)[C@@H]1O	0.5 µg/mL (≈ 0.75 µM)	> 64 µg/mL	0.5 µg/mL (≈ 0.75 µM)	0.125 µg/mL (≈ 0.187 µM)	0.25 µg/mL (≈ 0.375 µM)	1 µg/mL (≈ 1.5 µM)	32 µg/mL (≈ 48 µM)	64 µg/mL (≈ 96 µM)	–	–	–	–	–	–
C=C[C@]1(C)C[C@@H](OC(=O)CSC(C)(C)CNC(=O)[C@H](N)C(C)C)[C@]2(C)[C@H](C)CC[C@]3(CCC(=O)[C@H]32)[C@@H](C)[C@@H]1O.Cl [VALNEMULIN HYDROCHLORIDE]	0.125 µg/mL	32 µg/mL	0.25 µg/mL	0.25 µg/mL	0.125 µg/mL	0.25 µg/mL	16 µg/mL	> 64 µg/mL	30%	13.5 mg/kg	80%	> 90%	Dose-dependent effect	70%
C=C[C@]1(C)C[C@@H](OC(=O)CSc2nc(NC(=O)CN3CCC(CO)CC3)c3cc[nH]c3n2)[C@]2(C)[C@H](C)CC[C@]3(CCC(=O)[C@H]32)[C@@H](C)[C@@H]1O	0.25 µg/mL (≈ 0.367 µM)	> 64 µg/mL	0.125 µg/mL (≈ 0.183 µM)	0.25 µg/mL (≈ 0.367 µM)	0.125 µg/mL (≈ 0.183 µM)	0.25 µg/mL (≈ 0.367 µM)	64 µg/mL (≈ 93.9 µM)	64 µg/mL (≈ 93.9 µM)	–	–	–	–	–	–
C=C[C@]1(C)C[C@@H](OC(=O)CSc2nc(NC(=O)CN3CCN(c4ccccc4)CC3)c3cc[nH]c3n2)[C@]2(C)[C@H](C)CC[C@]3(CCC(=O)[C@H]32)[C@@H](C)[C@@H]1O	1 µg/mL (≈ 1.37 µM)	> 64 µg/mL	1 µg/mL (≈ 1.37 µM)	1 µg/mL (≈ 1.37 µM)	0.5 µg/mL (≈ 0.686 µM)	1 µg/mL (≈ 1.37 µM)	64 µg/mL (≈ 87.8 µM)	64 µg/mL (≈ 87.8 µM)	–	–	–	–	–	–
C=C[C@]1(C)C[C@@H](OC(=O)CSc2nc(NC(=O)CN3CCOCC3)c3cc[nH]c3n2)[C@]2(C)[C@H](C)CC[C@]3(CCC(=O)[C@H]32)[C@@H](C)[C@@H]1O	0.25 µg/mL (≈ 0.382 µM)	64 µg/mL (≈ 97.9 µM)	0.25 µg/mL (≈ 0.382 µM)	0.125 µg/mL (≈ 0.191 µM)	0.25 µg/mL (≈ 0.382 µM)	0.25 µg/mL (≈ 0.382 µM)	32 µg/mL (≈ 48.9 µM)	64 µg/mL (≈ 97.9 µM)	–	–	–	–	–	–
C=C[C@]1(C)C[C@@H](OC(=O)CSc2nc(NC(=O)CN3CCNCC3)c3cc[nH]c3n2)[C@]2(C)[C@H](C)CC[C@]3(CCC(=O)[C@H]32)[C@@H](C)[C@@H]1O	1 µg/mL (≈ 1.53 µM)	> 64 µg/mL	1 µg/mL (≈ 1.53 µM)	2 µg/mL (≈ 3.06 µM)	1 µg/mL (≈ 1.53 µM)	4 µg/mL (≈ 6.13 µM)	32 µg/mL (≈ 49 µM)	64 µg/mL (≈ 98 µM)	–	–	–	–	–	–
C=C[C@]1(C)C[C@@H](OC(=O)CSc2nc(N)c3cc[nH]c3n2)[C@]2(C)[C@H](C)CC[C@]3(CCC(=O)[C@H]32)[C@@H](C)[C@@H]1O	1 µg/mL (≈ 1.9 µM)	> 64 µg/mL	2 µg/mL (≈ 3.8 µM)	1 µg/mL (≈ 1.9 µM)	1 µg/mL (≈ 1.9 µM)	1 µg/mL (≈ 1.9 µM)	64 µg/mL (≈ 122 µM)	64 µg/mL (≈ 122 µM)	–	–	–	–	–	–
C=C[C@]1(C)C[C@@H](OC(=O)CSc2nc(NC(=O)CN3CCCCC3)c3cc[nH]c3n2)[C@]2(C)[C@H](C)CC[C@]3(CCC(=O)[C@H]32)[C@@H](C)[C@@H]1O	0.125 µg/mL (≈ 0.192 µM)	64 µg/mL (≈ 98.2 µM)	0.125 µg/mL (≈ 0.192 µM)	0.0625 µg/mL (≈ 0.0959 µM)	0.0625 µg/mL (≈ 0.0959 µM)	0.125 µg/mL (≈ 0.192 µM)	32 µg/mL (≈ 49.1 µM)	32 µg/mL (≈ 49.1 µM)	–	19.7 mg/kg	–	–	–	–
